ChEMBL document CHEMBL5257020, “Discovery of a 9-mer Cationic Peptide (LTX-315) as a Potential First in Class Oncolytic Peptide” (J Med Chem, 2016)
Where a SMILES comes first, the peptide text is derived from it. [ ]: non-standard residue; d: D form. ξ: configuration not given here. Bip = N[C@@H](Cc1ccc(-c2ccccc2)cc1)C(=O)O; ξBip = NC(Cc1ccc(-c2ccccc2)cc1)C(=O)O; ξDip = NC(C(=O)O)C(c1ccccc1)c1ccccc1

Experiments:
[1] = Cytotoxicity against human IGROV(CDDP) cells assessed as inhibition of cell proliferation incubated for 4 hrs by MTS assay; format: functional, cell-based
How it was run: (§1)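 Cells grown in RPMI-1640 with 2 mM L-glutamine and 10% FBS, plated, then held 24 h at 37 °C. Adherent lines washed once in FBS-free medium. Cells exposed 4 h at 37 °C, 5% CO2 in FBS-free medium to 10 concentrations (1/4 steps, 400 μM top). 1% Triton X-100 served as positive control. MTS/PMS added for 2 h, then OD 490 nm read. IC50 from semilog curves; three independent experiments, quadruplicate wells.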

[2] = tested on: CEM-VLB; experiment: Cytotoxicity against human CCRF-CEM/VLB cells assessed as inhibition of cell proliferation incubated for 4 hrs by MTS assay; format: functional, cell-based; how it was run: as §1
[3] = tested on: PC-3; experiment: Cytotoxicity against human PC-3 cells assessed as inhibition of cell proliferation incubated for 4 hrs by MTS assay; format: functional, cell-based; settings: PC-3, 4 h; how it was run: as §1
[4] = tested on: SH-SY5Y; experiment: Cytotoxicity against human SH-SY5Y cells assessed as inhibition of cell proliferation incubated for 4 hrs by MTS assay; format: functional, cell-based; how it was run: as §1
[5] = tested on: NAMALVA; experiment: Cytotoxicity against human NAMALVA cells assessed as inhibition of cell proliferation incubated for 4 hrs by MTS assay; format: functional, cell-based; how it was run: as §1
[6] = tested on: 786-0; experiment: Cytotoxicity against human 786-0 cells assessed as inhibition of cell proliferation incubated for 4 hrs by MTS assay; format: functional, cell-based; settings: 786-0, 4 h; how it was run: as §1
[7] = tested on: NCI-H460; experiment: Cytotoxicity against human NCI-H460 cells assessed as inhibition of cell proliferation incubated for 4 hrs by MTS assay; format: functional, cell-based; settings: NCI-H460, 4 h; how it was run: as §1
[8] = tested on: K562; experiment: Cytotoxicity against human K562 cells assessed as inhibition of cell proliferation incubated for 4 hrs by MTS assay; format: functional, cell-based; settings: K562, 4 h; how it was run: as §1
[9] = tested on: K562; experiment: Cytotoxicity in imatinib resistant human K562 cells assessed as inhibition of cell proliferation incubated for 4 hrs by MTS assay; format: functional, cell-based; settings: K562, 4 h
How it was run: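 Oncodesign panel MTS/PMS assay. Cells in RPMI-1640 + 10% FBS. After 24 h pre-plating, adherent lines washed in FBS-free medium. Cells exposed 4 h at 37 °C in FBS-free medium to 10 concentrations, 1/4 dilutions from 400 μM top. Triton X-100 (1% final) positive control. MTS/PMS added, 2 h, OD 490 nm. IC50 from semilog curves. Three independent experiments, quadruplicate wells.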

[10] = tested on: Ramos; experiment: Cytotoxicity against human Ramos cells assessed as inhibition of cell proliferation incubated for 4 hrs by MTS assay; format: functional, cell-based; how it was run: as §1
[11] = tested on: A-431; experiment: Cytotoxicity against human A-431 cells assessed as inhibition of cell proliferation incubated for 4 hrs by MTS assay; format: functional, cell-based; settings: A-431, 4 h; how it was run: as §1
[12] = tested on: A498; experiment: Cytotoxicity against human A498 cells assessed as inhibition of cell proliferation incubated for 4 hrs by MTS assay; format: functional, cell-based; settings: A498, 4 h; how it was run: as §1
[13] = Cytotoxicity against mouse AT84 cells assessed as inhibition of cell proliferation incubated for 4 hrs by MTT assay; format: functional, cell-based; settings: AT84, 4 h
[14] = tested on: HT-29; experiment: Cytotoxicity against human HT-29 cells assessed as inhibition of cell proliferation incubated for 4 hrs by MTS assay; format: functional, cell-based; settings: HT-29, 4 h; how it was run: as §1
[15] = Drug uptake in rat Red blood cells at 60 mins by LC-MS/MS analysis; format: ADME, cell-based; settings: erythrocyte, 1 h
How it was run: (§2)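 Pooled fresh whole blood (≥3 male and 3 female human, beagle dog or rat donors) spiked to 200 ng/mL. Incubated ~37 °C on rotary mixer over 0–120 min. Hematocrit determined. Blood and plasma analysed by LC–MS/MS. Blood/plasma ratio = Cb/C. Cell association = {[C(1 − H)]/Cb} × 100. Values at 60 min, mean of two independent measurements.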

[16] = target: T1, Cytochrome P450 2C8 (Homo sapiens, UniProt P10632); experiment: Inhibition of CYP2C8 in human liver microsomes using paclitaxel as substrate assessed as reduction in substrate hydroxylation incubated for 30 mins in presence of beta-NADPH measured by LC-MS/MS analysis; format: ADME, Microsome
T1 sequence (P10632 whole entry, canonical isoform): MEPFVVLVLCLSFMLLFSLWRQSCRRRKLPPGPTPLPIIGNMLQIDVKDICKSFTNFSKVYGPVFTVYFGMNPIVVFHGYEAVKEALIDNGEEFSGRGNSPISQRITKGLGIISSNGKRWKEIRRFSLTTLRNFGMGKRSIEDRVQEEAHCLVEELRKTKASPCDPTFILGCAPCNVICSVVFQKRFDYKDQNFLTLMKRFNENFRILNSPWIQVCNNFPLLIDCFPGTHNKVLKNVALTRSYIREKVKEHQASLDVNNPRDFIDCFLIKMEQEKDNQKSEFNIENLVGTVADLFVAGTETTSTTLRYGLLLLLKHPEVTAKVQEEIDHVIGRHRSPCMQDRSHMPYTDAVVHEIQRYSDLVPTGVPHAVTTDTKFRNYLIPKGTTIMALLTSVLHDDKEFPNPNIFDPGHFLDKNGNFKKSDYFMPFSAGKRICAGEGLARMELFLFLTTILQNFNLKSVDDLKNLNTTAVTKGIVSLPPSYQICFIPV
How it was run: (§3)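 Pooled human liver microsomes (50 donors) in 100 mM phosphate, pH 7.4, with 2 mM β-NADPH. Protein 0.1 mg/mL (2A6, 2C8, 2C9, 2E1, 3A4) or 0.3 mg/mL (1A2, 2B6, 2C19, 2D6). Test article 0–100 μM final, preincubated ~37 °C 5 or 30 min before isoform-selective substrate. Quenched in methanol with internal standard. Metabolite measured by LC–MS/MS against standard curve. Duplicates, with selective inhibitor positive controls.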

[17] = Protein binding in Han Wistar rat plasma assessed as bound fraction at 200 to 1000 ng/ml incubated for 20 hrs in presence of AEBSF by LC-MS/MS analysis; format: ADME, cell-free; settings: dose 200-1000 ng/ml, read-out: PPB
How it was run: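 Pooled plasma (human volunteers; Han Wistar rat; Beagle dog) containing AEBSF 1 mg/mL. Spiked to 200, 500 or 1000 ng/mL final, in duplicate. Ultracentrifuged 45 000 rpm, 37 °C, 20 h. Supernatant quantified by LC–MS/MS. % bound = [(C − CS)/C] × 100. Values are upper limits because of residual degradation.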

[18] = target: Cytochrome P450 2A6 (Homo sapiens, UniProt P11509); experiment: Inhibition of CYP2A6 in human liver microsomes using coumarin as substrate assessed as reduction in substrate hydroxylation incubated for 5 mins in presence of beta-NADPH measured by LC-MS/MS analysis; format: ADME, Microsome; how it was run: as §3
Sequence of Cytochrome P450 2A6 (P11509 whole entry): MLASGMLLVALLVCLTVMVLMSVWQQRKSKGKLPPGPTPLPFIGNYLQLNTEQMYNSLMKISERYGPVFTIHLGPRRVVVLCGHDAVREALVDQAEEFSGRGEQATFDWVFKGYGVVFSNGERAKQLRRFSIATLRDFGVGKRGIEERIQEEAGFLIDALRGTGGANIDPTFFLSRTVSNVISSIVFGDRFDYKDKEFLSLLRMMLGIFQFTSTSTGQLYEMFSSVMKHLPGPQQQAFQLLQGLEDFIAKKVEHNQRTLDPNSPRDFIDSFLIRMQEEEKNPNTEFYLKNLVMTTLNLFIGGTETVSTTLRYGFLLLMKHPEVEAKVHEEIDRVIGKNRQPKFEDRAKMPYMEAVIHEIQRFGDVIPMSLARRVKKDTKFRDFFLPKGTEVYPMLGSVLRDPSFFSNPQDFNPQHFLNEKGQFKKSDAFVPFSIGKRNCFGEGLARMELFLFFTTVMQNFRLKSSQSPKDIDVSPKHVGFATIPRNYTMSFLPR

[19] = Drug uptake in human red blood cells at 60 mins by LC-MS/MS analysis; format: ADME, cell-based; settings: erythrocyte, 1 h; how it was run: as §2
[20] = target: Cytochrome P450 2C19 (Homo sapiens, UniProt P33261); experiment: Inhibition of CYP2C19 in human liver microsomes using (S)-mephenytoin as substrate assessed as reduction in substrate hydroxylation incubated for 5 mins in presence of beta-NADPH measured by LC-MS/MS analysis; format: ADME, Microsome; how it was run: as §3
Sequence of Cytochrome P450 2C19 (P33261 whole entry): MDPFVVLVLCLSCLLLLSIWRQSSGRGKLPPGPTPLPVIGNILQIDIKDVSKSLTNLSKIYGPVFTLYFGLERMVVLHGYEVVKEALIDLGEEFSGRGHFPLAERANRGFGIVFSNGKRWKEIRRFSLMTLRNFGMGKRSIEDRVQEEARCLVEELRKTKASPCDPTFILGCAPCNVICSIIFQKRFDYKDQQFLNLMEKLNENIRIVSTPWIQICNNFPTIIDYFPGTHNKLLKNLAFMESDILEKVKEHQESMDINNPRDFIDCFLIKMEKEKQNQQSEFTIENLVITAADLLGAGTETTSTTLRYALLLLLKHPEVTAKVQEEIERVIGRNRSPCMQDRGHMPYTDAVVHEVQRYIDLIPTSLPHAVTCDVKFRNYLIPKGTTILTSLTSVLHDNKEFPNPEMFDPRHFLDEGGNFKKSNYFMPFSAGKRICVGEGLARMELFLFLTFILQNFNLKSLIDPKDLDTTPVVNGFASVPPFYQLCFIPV

[21] = Half life in human plasma measured by RP-HPLC analysis; format: ADME, cell-free
[22] = target: Cytochrome P450 1A2 (Homo sapiens, UniProt P05177); experiment: Inhibition of CYP1A2 in human liver microsomes using as phenacetin substrate assessed as reduction in O-deethylation of phenacetin incubated for 30 mins in presence of beta-NADPH by LC-MS/MS analysis; format: ADME, Microsome; how it was run: as §3
Sequence of Cytochrome P450 1A2 (P05177 whole entry): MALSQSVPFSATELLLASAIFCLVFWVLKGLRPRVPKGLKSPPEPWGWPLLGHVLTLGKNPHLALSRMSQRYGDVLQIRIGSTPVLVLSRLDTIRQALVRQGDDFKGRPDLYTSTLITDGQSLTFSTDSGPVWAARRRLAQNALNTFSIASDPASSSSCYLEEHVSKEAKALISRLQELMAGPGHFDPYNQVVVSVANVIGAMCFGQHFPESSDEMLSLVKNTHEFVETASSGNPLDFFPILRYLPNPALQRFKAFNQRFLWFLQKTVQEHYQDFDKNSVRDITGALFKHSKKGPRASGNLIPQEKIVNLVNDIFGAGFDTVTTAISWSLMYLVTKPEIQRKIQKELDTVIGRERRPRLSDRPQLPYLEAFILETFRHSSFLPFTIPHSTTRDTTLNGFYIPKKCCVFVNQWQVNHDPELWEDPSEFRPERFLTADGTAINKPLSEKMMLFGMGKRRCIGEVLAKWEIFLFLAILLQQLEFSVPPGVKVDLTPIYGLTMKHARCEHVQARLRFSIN

[23] = target: T1, Cytochrome P450 2C8; experiment: Inhibition of CYP2C8 in human liver microsomes using paclitaxel as substrate assessed as reduction in substrate hydroxylation incubated for 5 mins in presence of beta-NADPH measured by LC-MS/MS analysis; format: ADME, Microsome; how it was run: as §3
[24] = target: Cytochrome P450 2C9 (Homo sapiens, UniProt P11712); experiment: Inhibition of CYP2C9 in human liver microsomes using diclofenac as substrate assessed as reduction in substrate hydroxylation incubated for 30 mins in presence of beta-NADPH measured by LC-MS/MS analysis; format: ADME, Microsome; how it was run: as §3
Sequence of Cytochrome P450 2C9 (P11712 whole entry): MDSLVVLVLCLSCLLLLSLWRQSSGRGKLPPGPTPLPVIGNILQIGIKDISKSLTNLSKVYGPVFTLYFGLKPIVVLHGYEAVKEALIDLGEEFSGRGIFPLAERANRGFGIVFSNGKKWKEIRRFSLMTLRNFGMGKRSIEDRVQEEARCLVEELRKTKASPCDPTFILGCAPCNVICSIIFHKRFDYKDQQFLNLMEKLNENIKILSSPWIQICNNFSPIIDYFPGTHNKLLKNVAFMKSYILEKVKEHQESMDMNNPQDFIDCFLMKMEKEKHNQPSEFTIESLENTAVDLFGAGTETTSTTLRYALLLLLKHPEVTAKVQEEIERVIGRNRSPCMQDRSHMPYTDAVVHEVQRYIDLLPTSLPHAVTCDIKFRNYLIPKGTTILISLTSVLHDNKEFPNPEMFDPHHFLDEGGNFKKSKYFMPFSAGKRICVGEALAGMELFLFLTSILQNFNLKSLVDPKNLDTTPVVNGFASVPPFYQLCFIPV

[25] = target: Cytochrome P450 3A4 (Homo sapiens, UniProt P08684); experiment: Inhibition of CYP3A4 in human liver microsomes using testosterone as substrate assessed as reduction in substrate hydroxylation incubated for 30 mins in presence of beta-NADPH measured by LC-MS/MS analysis; format: ADME, Microsome; how it was run: as §3
Sequence of Cytochrome P450 3A4 (P08684 whole entry): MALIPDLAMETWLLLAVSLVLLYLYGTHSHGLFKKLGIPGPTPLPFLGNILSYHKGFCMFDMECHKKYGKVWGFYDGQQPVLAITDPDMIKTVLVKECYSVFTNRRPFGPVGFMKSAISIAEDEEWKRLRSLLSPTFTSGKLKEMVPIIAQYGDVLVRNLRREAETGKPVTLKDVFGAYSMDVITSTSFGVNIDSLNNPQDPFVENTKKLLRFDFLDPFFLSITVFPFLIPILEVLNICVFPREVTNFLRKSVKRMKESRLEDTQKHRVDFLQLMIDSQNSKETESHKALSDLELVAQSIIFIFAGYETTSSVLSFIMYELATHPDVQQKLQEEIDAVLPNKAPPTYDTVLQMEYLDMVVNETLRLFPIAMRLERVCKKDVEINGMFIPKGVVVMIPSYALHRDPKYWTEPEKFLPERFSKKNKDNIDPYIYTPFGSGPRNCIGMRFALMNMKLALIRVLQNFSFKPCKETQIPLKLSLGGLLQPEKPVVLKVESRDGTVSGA

With `NCCCC[C@H](NC(=O)[C@H](Cc1c[nH]c2ccccc12)NC(=O)[C@H](CCCCN)NC(=O)[C@H](CCCCN)NC(=O)C(NC(=O)[C@H](Cc1c[nH]c2ccccc12)NC(=O)[C@H](CCCCN)NC(=O)[C@H](CCCCN)NC(=O)[C@@H](N)Cc1c[nH]c2ccccc12)C(c1ccccc1)c1ccccc1)C(N)=O` (stereo partly specified) (H-WKKW[ξDip]KKWK-NH2) the IC50 [1] was 6.4 µM, the IC50 [2] was 5.3 µM and the IC50 [3] was 14.1 µM. It also gave an IC50 [4] of 12.7 µM, an IC50 [5] of 7.1 µM and an IC50 [6] of 19.2 µM. The IC50 [7] was 9 µM, the IC50 [8] was 8.2 µM and the IC50 [9] was 9 µM. It also gave an IC50 [10] of 5.4 µM, an IC50 [11] of 11.7 µM and an IC50 [12] of 13.9 µM. It also gave an IC50 [13] of 21 µM and an IC50 [14] of 11 µM.
With `NCCCC[C@H](NC(=O)[C@H](Cc1c[nH]c2ccccc12)NC(=O)[C@H](Cc1c[nH]c2ccccc12)NC(=O)[C@H](CCCCN)NC(=O)[C@H](CCCCN)NC(=O)[C@H](Cc1c[nH]c2ccccc12)NC(=O)C(Cc1ccc(-c2ccccc2)cc1)NC(=O)[C@H](CCCCN)NC(=O)[C@@H](N)CCCCN)C(N)=O` (stereo partly specified) (H-KK[ξBip]WKKWWK-NH2) the IC50 [1] was 6.6 µM, the IC50 [2] was 5.7 µM and the IC50 [3] was 9.3 µM. It also gave an IC50 [4] of 7.8 µM, an IC50 [5] of 8.5 µM and an IC50 [6] of 16.8 µM. For the same molecule, the IC50 [7] was 11.2 µM, the IC50 [8] was 7.2 µM and the IC50 [9] was 7.9 µM. For the same molecule, the IC50 [10] was 3.2 µM, the IC50 [11] was 7.2 µM and the IC50 [12] was 7.9 µM. The IC50 [13] was 17.7 µM and the IC50 [14] was 10.5 µM.
`N=C(N)NCCC[C@H](NC(=O)[C@H](Cc1c[nH]c2ccccc12)NC(=O)[C@H](Cc1c[nH]c2ccccc12)NC(=O)[C@H](CCCNC(=N)N)NC(=O)[C@H](CCCNC(=N)N)NC(=O)C(NC(=O)[C@H](Cc1c[nH]c2ccccc12)NC(=O)[C@H](CCCNC(=N)N)NC(=O)[C@@H](N)CCCNC(=N)N)C(c1ccccc1)c1ccccc1)C(N)=O` (stereo partly specified) (H-RRW[ξDip]RRWWR-NH2) gave an IC50 [1] of 5.5 µM, an IC50 [2] of 3.6 µM and an IC50 [3] of 9.8 µM. For the same molecule, the IC50 [4] was 5.4 µM, the IC50 [5] was 5.3 µM and the IC50 [6] was 7.5 µM. It also gave an IC50 [7] of 9.3 µM, an IC50 [8] of 7 µM and an IC50 [9] of 7.7 µM. For the same molecule, the IC50 [10] was 2.8 µM, the IC50 [11] was 5.5 µM and the IC50 [12] was 5.7 µM. It also gave an IC50 [13] of 11.3 µM and an IC50 [14] of 11.5 µM.
`NCCCC[C@H](NC(=O)C(NC(=O)[C@H](Cc1c[nH]c2ccccc12)NC(=O)[C@H](CCCCN)NC(=O)[C@H](CCCCN)NC(=O)[C@H](Cc1c[nH]c2ccccc12)NC(=O)[C@H](Cc1c[nH]c2ccccc12)NC(=O)[C@H](CCCCN)NC(=O)[C@@H](N)CCCCN)C(c1ccccc1)c1ccccc1)C(N)=O` (stereo partly specified) (H-KKWWKKW[ξDip]K-NH2) showed an IC50 [1] of 3.2 µM, an IC50 [2] of 2.4 µM and a Drug uptake [15] of 44%. It also gave an IC50 [3] of 4.4 µM, an IC50 [4] of 3.3 µM and an IC50 [5] of 3.6 µM. It also gave an IC50 [6] of 5.8 µM, an IC50 [7] of 3.4 µM and an IC50 [8] of 3 µM. It also gave an IC50 [16] of 7.9 µM, a fraction unbound at 20 h [17] greater than 0.25 and an IC50 [9] of 3 µM. It also gave an IC50 [18] of 7 µM, an IC50 [10] of 1.7 µM and an IC50 [11] of 3.2 µM. It also gave a Drug uptake [19] of 27%, an IC50 [12] of 2.9 µM and an IC50 [20] of 23.3 µM. For the same molecule, the half-life [21] was 2.67 h, the IC50 [22] was greater than 100 µM and the IC50 [23] was 10.2 µM. The IC50 [13] was 11 µM, the IC50 [24] was 8.7 µM and the IC50 [14] was 3.3 µM. It also gave an IC50 [25] of 12.1 µM.
In the case of `NCCCC[C@H](NC(=O)[C@H](Cc1c[nH]c2ccccc12)NC(=O)[C@H](Cc1c[nH]c2ccccc12)NC(=O)[C@H](CCCCN)NC(=O)[C@H](CCCCN)NC(=O)[C@H](Cc1c[nH]c2ccccc12)NC(=O)[C@H](Cc1ccc(-c2ccccc2)cc1)NC(=O)[C@H](CCCCN)NC(=O)[C@@H](N)CCCCN)C(N)=O` (H-KK[Bip]WKKWWK-NH2), the IC50 [1] is reported as 6.6 µM, the IC50 [2] is reported as 4 µM and the IC50 [3] is reported as 10.1 µM. It also gave an IC50 [4] of 8.8 µM, an IC50 [5] of 6.5 µM and an IC50 [6] of 13.8 µM. The IC50 [7] was 8.7 µM, the IC50 [8] was 7.4 µM and the IC50 [9] was 7.6 µM. For the same molecule, the IC50 [10] was 3.8 µM, the IC50 [11] was 7.1 µM and the IC50 [12] was 6.4 µM. It also gave an IC50 [13] of 11.3 µM and an IC50 [14] of 8.9 µM.
